ChEMBL document CHEMBL3603779, “Identification and Optimization of Benzimidazole Sulfonamides as Orally Bioavailable Sphingosine 1-Phosphate Receptor 1 Antagonists with in Vivo Activity” (J Med Chem, 2015)
Each block holds one compound with its values, some of them ahead of it. The source made the active and inactive calls. No cut-off for these calls is given here.

Legend:
[1] = tested on: COLO 205; experiment: Increase in pulmonary vascular permeability in tumor of human COLO205 cells xenografted NCr mouse assessed as induction of capillary leakage in at 50 mg/kg, po by Evans blue dye assay; type: functional, organism-based
[2] = tested on: Calu-6; experiment: Increase in pulmonary vascular permeability in tumor of human Calu6 cells xenografted NCr mouse assessed as induction of capillary leakage in at 50 mg/kg, po by Evans blue dye assay; type: functional, organism-based
[3] = Volume of distribution at steady state in Han Wistar rat at 4 mg/kg, iv by LCMS/MS method; type: ADME, organism-based; settings: in vivo, read-out: Vdss
[4] = Cmax in beagle dog at 5 mg/kg, po by LCMS/MS method; type: ADME, organism-based, Canis lupus familiaris; set-up: dose 5 mg/kg, route oral; settings: in vivo
[5] = Oral bioavailability in beagle dog at 5 mg/kg by LCMS/MS method; type: ADME, organism-based, Canis lupus familiaris; settings: in vivo
[6] = Clearance in beagle dog at 2 mg/kg, iv by LCMS/MS method; type: ADME, organism-based, Canis lupus familiaris; settings: in vivo
[7] = Half life in beagle dog at 2 mg/kg, iv by LCMS/MS method; type: ADME, organism-based, Canis lupus familiaris; settings: in vivo
[8] = Clearance in Han Wistar rat at 4 mg/kg, iv by LCMS/MS method; type: ADME, organism-based; settings: in vivo
[9] = Volume of distribution at steady state in beagle dog at 2 mg/kg, iv by LCMS/MS method; type: ADME, organism-based, Canis lupus familiaris; settings: in vivo, read-out: Vdss
[10] = Half life in Han Wistar rat at 4 mg/kg, iv by LCMS/MS method; type: ADME, organism-based; settings: in vivo
[11] = Antitiumor activity against human Calu6 cells xenografted in NCr mouse assessed as tumor growth at 50 mg/kg, po bid dosed on day 11 to 33; type: functional; settings: Calu-6, po, read-out: GI
Summary of the method: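 Calu6 xenografts in female NCr-nude mice, oral dosing twice daily. Schedules: 20 mg/kg BID on days 13-32, or 50 mg/kg BID on days 11-33. Vehicle (HPMC) controls n=20, treated n=14. Tumor volume compared with controls.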

[12] = tested on: Mus musculus; experiment: Increase in pulmonary vascular permeability in NCr mouse lung assessed as induction of capillary leakage in at 50 mg/kg, po administered a single oral dose by Evans blue dye assay; type: functional, organism-based
Summary of the method: (§1)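 Female NCr nude mice (4 per cohort) given a single oral dose, 20 or 50 mg/kg, or vehicle (0.5% HPMC, 0.1% Tween 80). Evans blue dye (20 mg/kg) injected 1 h later. After 30 min, mice anesthetized and perfused with 0.9% saline; lung dye measured by spectrophotometry and normalized to vehicle-treated animals.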

[13] = molecular target: Voltage-gated inwardly rectifying potassium channel KCNH2 (Homo sapiens, UniProt Q12809)
Voltage-gated inwardly rectifying potassium channel KCNH2, sequence (Q12809 whole entry): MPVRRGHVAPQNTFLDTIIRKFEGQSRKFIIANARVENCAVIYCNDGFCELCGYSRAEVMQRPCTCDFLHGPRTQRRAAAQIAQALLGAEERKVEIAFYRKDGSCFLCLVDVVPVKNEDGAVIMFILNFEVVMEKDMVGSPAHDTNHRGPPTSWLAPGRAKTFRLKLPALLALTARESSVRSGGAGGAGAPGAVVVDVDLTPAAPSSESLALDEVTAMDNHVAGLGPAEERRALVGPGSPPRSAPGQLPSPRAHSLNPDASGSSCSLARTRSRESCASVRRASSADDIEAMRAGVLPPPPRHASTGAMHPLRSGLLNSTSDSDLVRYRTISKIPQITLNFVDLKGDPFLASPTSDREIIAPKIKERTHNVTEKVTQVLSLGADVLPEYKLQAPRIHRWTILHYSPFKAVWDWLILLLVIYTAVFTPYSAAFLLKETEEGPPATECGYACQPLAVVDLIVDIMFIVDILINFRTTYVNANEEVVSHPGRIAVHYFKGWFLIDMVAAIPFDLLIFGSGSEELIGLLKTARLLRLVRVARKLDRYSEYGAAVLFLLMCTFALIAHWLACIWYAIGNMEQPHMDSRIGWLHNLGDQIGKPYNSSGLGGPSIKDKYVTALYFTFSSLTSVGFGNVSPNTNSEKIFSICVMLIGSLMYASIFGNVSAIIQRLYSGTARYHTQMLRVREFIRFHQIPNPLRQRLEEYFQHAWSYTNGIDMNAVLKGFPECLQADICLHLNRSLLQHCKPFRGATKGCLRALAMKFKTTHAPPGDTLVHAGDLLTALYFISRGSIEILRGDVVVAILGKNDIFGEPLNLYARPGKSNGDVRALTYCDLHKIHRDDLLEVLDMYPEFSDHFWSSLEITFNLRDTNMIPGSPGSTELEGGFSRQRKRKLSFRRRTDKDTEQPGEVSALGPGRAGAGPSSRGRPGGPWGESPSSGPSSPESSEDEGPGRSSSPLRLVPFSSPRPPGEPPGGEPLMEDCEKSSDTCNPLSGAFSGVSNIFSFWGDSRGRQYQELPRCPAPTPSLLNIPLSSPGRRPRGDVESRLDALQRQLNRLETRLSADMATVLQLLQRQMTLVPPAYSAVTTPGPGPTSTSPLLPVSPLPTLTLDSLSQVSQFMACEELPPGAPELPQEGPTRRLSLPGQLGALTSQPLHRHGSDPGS

[14] = Clearance in beagle dog at 2.5 mg/kg, iv by LCMS/MS method; type: ADME, organism-based, Canis lupus familiaris; settings: in vivo
[15] = Clearance in Han Wistar rat at 3 mg/kg, iv by LCMS/MS method; type: ADME, organism-based; settings: in vivo
[16] = Volume of distribution at steady state in beagle dog at 2.5 mg/kg, iv; type: ADME, organism-based, Canis lupus familiaris; settings: in vivo, read-out: Vdss
[17] = Oral bioavailability in beagle dog at 10 mg/kg by LCMS/MS method; type: ADME, organism-based, Canis lupus familiaris; settings: in vivo
[18] = tested on: Calu-6; experiment: Increase in pulmonary vascular permeability in tumor of human Calu6 cells xenografted NCr mouse assessed as induction of capillary leakage in at 20 mg/kg, po by Evans blue dye assay; type: functional, organism-based
[19] = Volume of distribution at steady state in Han Wistar rat at 3 mg/kg, iv by LCMS/MS method; type: ADME, organism-based; settings: in vivo, read-out: Vdss
[20] = Half life in beagle dog at 2.5 mg/kg, iv by LCMS/MS method; type: ADME, organism-based, Canis lupus familiaris; settings: in vivo
[21] = tested on: Mus musculus; experiment: Increase in pulmonary vascular permeability in NCr mouse lung assessed as induction of capillary leakage in at 20 mg/kg, po administered a single oral dose by Evans blue dye assay; type: functional, organism-based; summary of the method: as §1
[22] = Half life in Han Wistar rat at 3 mg/kg, iv by LCMS/MS method; type: ADME, organism-based; settings: in vivo
[23] = tested on: COLO 205; experiment: Increase in pulmonary vascular permeability in tumor of human COLO205 cells xenografted NCr mouse assessed as induction of capillary leakage in at 20 mg/kg, po by Evans blue dye assay; type: functional, organism-based
[24] = Cmax in beagle dog at 10 mg/kg, po by LCMS/MS method; type: ADME, organism-based, Canis lupus familiaris; set-up: dose 10 mg/kg, route oral; settings: in vivo

Vd [3]: 1.3 L/kg | Cmax [4]: 10.7 µM | bioavailability [5]: 71% | clearance [6]: 2 mL/min/kg | half-life [7]: 4.6 h | clearance [8]: 10 mL/min/kg | Vd [9]: 0.7 L/kg | half-life [10]: 2.9 h
Structure (SMILES): CCn1c([C@@H](C)NS(=O)(=O)c2ccc(C#N)nc2)nc2cnc(C3CC3)cc21
Activity [1]: inactive | Activity [2]: inactive | inhibition in vivo at 50 mg/kg [11]: 32% | Activity [12]: Active

clearance [14]: 2 mL/min/kg | clearance [15]: 8 mL/min/kg | Vd [16]: 0.6 L/kg | bioavailability [17]: 81% | Vd [19]: 1.2 L/kg | half-life [20]: 4.9 h | half-life [22]: 2.4 h | Cmax [24]: 31.1 µM
Structure (SMILES): CCn1c([C@@H](C)NS(=O)(=O)c2ccc(C#N)nc2)nc2cnc(C(F)(F)F)cc21
IC50 [13]: > 200 µM | Activity [18]: inactive | Activity [21]: Active | Activity [23]: inactive
